Reference: ChEMBL document CHEMBL3232756, “Synthesis and biological evaluation of N-dehydrodipeptidyl-N,N'-dicyclohexylurea analogs” (Eur J Med Chem, 2014)
pIC50: −log10 of the molar value. In brackets after ≈: the same amount, converted by molar mass.

Key:
[1] = Cytotoxicity against brine shrimps larvae assessed as mortality after 24 hrs; format: organism-based; details: artemia, in vivo; read-out: ED50
Summary of the method: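 Shrimp eggs were hatched in filtered artificial sea water (38 g sea salt/L) in a divided tank. Larvae were exposed in vials at several concentrations under a lamp, and survivors were counted 24 h later. ED50 and 95% confidence intervals were derived from % larvae surviving by Finney probit analysis.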

[2] = tested on: Mus musculus; assay: Analgesic activity in Swiss albino mouse assessed as inhibition of acetic acid-induced writhing response at 100 mg/kg, po administered 1 hr before acetic acid challenge after 5 mins; format: functional
[3] = tested on: Staphylococcus aureus; assay: Antimicrobial activity against Staphylococcus aureus MTCC 96 at 0.02 ml of 1 mg/ml after 24 hrs by cup plate method; format: functional; details: MTCC 96, 24 h, read-out: DIZ
Summary of the method: (§1)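 Cup-plate diffusion on Mueller-Hinton/nutrient agar swab-streaked with suspension, 6 mm cups bored. Each compound at 1 mg/ml in DMSO, 0.02 ml per cup; DMSO as solvent control. Amoxicillin for bacteria and fluconazole for fungi at 200 and 500 respectively as references. Incubation 37 °C for 24 h. Inhibition zone diameter in mm, triplicate, mean ± SD.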

[4] = tested on: Pseudomonas aeruginosa; assay: Antimicrobial activity against Pseudomonas aeruginosa MTCC 1688 at 0.02 ml of 1 mg/ml after 24 hrs by cup plate method; format: functional; details: MTCC 1688, 24 h, read-out: DIZ; summary of the method: as §1
[5] = tested on: Radical scavenging activity; assay: Antioxidant activity assessed as DPPH radical scavenging activity after 20 to 30 mins; format: functional
Summary of the method: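 Test solution (2 ml at 25, 50, 75, 100, 125) mixed with 2 ml ethanolic DPPH, held in the dark at ambient temperature 20–30 min, then A517 read against an ethanol blank. Tocopherol used as standard. % scavenging = (Acontrol−Atest)/Acontrol×100, run in triplicate. IC50 read graphically from the % scavenging versus concentration plot.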

[6] = Antioxidant activity assessed as trolox equivalents of cupric reducing antioxidant capacity after 30 mins; format: functional
Summary of the method: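 Mix of 1 ml CuCl2 (10 mM), 1 ml ethanolic neocuproine (7.5 mM), 1 ml ammonium acetate buffer (pH 7.0, 1 M), 1 ml compound or standard solution and 0.1 ml water, total 4.1 ml. A450 read after 30 min against reagent blank. TEAC = ε test/ε Trolox.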

[7] = tested on: Mus musculus; assay: Acute toxicity in Swiss albino mouse assessed as gross behavioral changes up to 1500 mg/kg, po; format: organism-based; set-up: dose 1500 mg/kg, route oral; details: in vivo
Summary of the method: (§2)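 Swiss albino mice (6–8 weeks, 25–30 g) were dosed orally at 500, 1000 or 1500 mg/kg, following OECD guidelines. Body weight, food and water intake, behavioural patterns and mortality were recorded and compared with a control group.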

[8] = tested on: Candida albicans; assay: Antimicrobial activity against Candida albicans MTCC 227 at 0.02 ml of 1 mg/ml after 24 hrs by cup plate method; format: functional; details: MTCC 227, 24 h, read-out: DIZ; summary of the method: as §1
[9] = Antioxidant activity assessed as hydroxyl radical scavenging activity after 15 mins; format: functional
Summary of the method: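 Deoxyribose degradation mix: 2-deoxy-2-ribose 2.8 mM, KH2PO4–KOH 20 mM pH 7.4, FeCl3, EDTA, H2O2 1.0 mM, ascorbic acid, plus compound in methanol. Incubated 1 h at 37 °C. A 0.5 ml aliquot taken with 1 ml 2.8% TCA and 1 ml 1% TBA, heated 90 °C for 15 min, cooled, A532 read. % inhibition against blank.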

[10] = tested on: Escherichia coli; assay: Antimicrobial activity against Escherichia coli ESS 2231 at 0.02 ml of 1 mg/ml after 24 hrs by cup plate method; format: functional; details: ESS 2231, 24 h, read-out: DIZ; summary of the method: as §1
[11] = tested on: Aspergillus niger; assay: Antimicrobial activity against Aspergillus niger MTCC 292 at 0.02 ml of 1 mg/ml after 24 hrs by cup plate method; format: functional; details: MTCC 292, 24 h, read-out: DIZ; summary of the method: as §1
[12] = tested on: Mus musculus; assay: Acute toxicity in Swiss albino mouse assessed as mortality up to 1500 mg/kg, po; format: organism-based; set-up: dose 1500 mg/kg, route oral; details: in vivo; summary of the method: as §2
[13] = tested on: Bacillus subtilis; assay: Antimicrobial activity against Bacillus subtilis MTCC 441 at 0.02 ml of 1 mg/ml after 24 hrs by cup plate method; format: functional; details: MTCC 441, 24 h, read-out: DIZ; summary of the method: as §1
[14] = tested on: Brain; assay: Antioxidant activity against lipid peroxidation in Wister rat brain homogenates assessed as thiobarbituric acid reactive substance formation after 30 mins by spectrophotometer analysis; format: functional, tissue-based; details: 0.5 h
Summary of the method: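 Whole brain minus cerebellum from overnight-fasted rats of either sex, 200–220 g. Homogenized 10% w/v in 0.15 M KCl and spun at 800 rpm for 10 min. Reaction incubated 37 °C for 30 min, then TBA:TCA (1:1) and BHT added, heated 80 °C for 20 min, cooled, centrifuged, A532 read.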

[15] = tested on: Rattus norvegicus; assay: Antiinflammatory activity in Wister rat assessed as inhibition of carrageenan-induced paw edema at 100 mg/kg, po administered 1 hr before carrageenan challenge measured after 3 hrs by plethysmograph analysis; format: functional
Summary of the method: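 Rats of either sex, 150–220 g, food withheld 4 h. Compound or diclofenac sodium 100 mg/kg p.o., or 0.5% sodium CMC at 10 ml/kg as vehicle control, given 1 h before 0.05 ml of 1% carrageenan subplantar into the right hind paw. Paw volume read by water-displacement plethysmograph at 0, 30, 60, 120 and 180 min. % edema inhibition = 100(1−Vt/Vc); n=5, control n=6; ANOVA/Dunnett.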

SMILES | LC50 at 24 h [1] [µg/mL] | inhibition in vivo at 100 mg/kg [2] [%] | zone of inhibition at 1000 µg/mL [3] [mm] | zone of inhibition at 1000 µg/mL [4] [mm] | pIC50 [5] | TEAC (Trolox equivalents) [6] | Activity [7] | zone of inhibition at 1000 µg/mL [8] [mm] | pIC50 [9] | zone of inhibition at 1000 µg/mL [10] [mm] | zone of inhibition at 1000 µg/mL [11] [mm] | Activity [12] | zone of inhibition at 1000 µg/mL [13] [mm] | pIC50 [14] | inhibition in vivo at 100 mg/kg [15] [%]
COc1cc([C@@H]2c3cc4c(cc3[C@H](O)[C@H]3COC(=O)[C@H]23)OCO4)cc(OC)c1OC [PODOFILOX] | 3.77 (≈ 9.1 µM) |  |  |  |  |  |  |  |  |  |  |  |  |  | 
CC(=O)Oc1ccccc1C(=O)O [ASPIRIN] |  | 63.1 |  |  |  |  |  |  |  |  |  |  |  |  | 
CC(C)c1ccc(/C=C(/NC(=O)c2ccccc2)C(=O)NC(CS)C(=O)N(C(=O)NC2CCCCC2)C2CCCCC2)cc1 (stereo unspecified) | 16.7 (≈ 27 µM) | 58.5 | 12.9 | 15.4 | 4.13 | 2.36 | Non-toxic | 12.2 | 4.08 | 11.8 | 14.4 | Non-toxic | 15.2 | 4.03 | 28.2
Cc1ccc(/C=C(/NC(=O)c2ccccc2)C(=O)NC(CS)C(=O)N(C(=O)NC2CCCCC2)C2CCCCC2)cc1 (stereo unspecified) |  | 41.2 | 16.8 | 18.4 | 4.08 | 2.36 | Non-toxic | 14.2 | 4.18 | 22.7 | 15.4 | Non-toxic | 15.8 | 3.95 | 35.5
COc1ccc(/C=C(/NC(=O)c2ccccc2)C(=O)NC(CS)C(=O)N(C(=O)NC2CCCCC2)C2CCCCC2)cc1 (stereo unspecified) |  | 36 | 19.2 | 17.7 | 4.05 | 2.91 | Non-toxic | 19.8 | 4.01 | 16.4 | 20.3 | Non-toxic | 20.1 | 3.90 | 31.5
COc1ccc(/C=C(/NC(=O)c2ccccc2)C(=O)NCC(=O)N(C(=O)NC2CCCCC2)C2CCCCC2)cc1 |  | 39.6 | 14.3 | 10.3 | 4.03 | 1.24 | Non-toxic | 19.6 | 4.03 | 15.8 | 18.8 | Non-toxic | 11.3 | 3.97 | 12
O=C(NCC(=O)N(C(=O)NC1CCCCC1)C1CCCCC1)/C(=C\c1ccc(Cl)cc1)NC(=O)c1ccccc1 |  | 27.6 | 11.8 | 9.2 | 4.08 | 0.93 | Non-toxic | 12.7 | 4.08 | 16.3 | 13.5 | Non-toxic | 13.5 | 4.01 | 15.2
CC(C)c1ccc(/C=C(/NC(=O)c2ccccc2)C(=O)NCC(=O)N(C(=O)NC2CCCCC2)C2CCCCC2)cc1 |  | 47.4 | 16.4 | 17.3 | 4.21 | 1.19 | Non-toxic | 13.1 | 4.22 | 18.1 | 21.2 | Non-toxic | 18.4 | 4.22 | 26
O=C(NCC(=O)N(C(=O)NC1CCCCC1)C1CCCCC1)/C(=C\c1ccc(F)cc1)NC(=O)c1ccccc1 |  | 22 | 19.3 | 17.6 | 4.05 | 1.22 | Non-toxic | 19.2 | 4.05 | 16.5 | 20.8 | Non-toxic | 20.1 | 4.01 | 20.6
O=C(NC(CS)C(=O)N(C(=O)NC1CCCCC1)C1CCCCC1)/C(=C\c1ccc(O)cc1)NC(=O)c1ccccc1 (stereo unspecified) | 4.38 (≈ 7.39 µM) | 43.2 | 24.8 | 20.7 | 4.33 | 3.91 | Non-toxic | 26.6 | 4.27 | 23.5 | 24.5 | Non-toxic | 24.4 | 4.26 | 41.3
O=C(NC(CS)C(=O)N(C(=O)NC1CCCCC1)C1CCCCC1)/C(=C\c1ccc(F)cc1)NC(=O)c1ccccc1 (stereo unspecified) |  | 42 | 11.4 | 16.6 | 4.23 | 3.6 | Non-toxic | 17.1 | 4.29 | 14.3 | 18.2 | Non-toxic | 14.5 | 4.13 | 25
O=C(O)Cc1ccccc1Nc1c(Cl)cccc1Cl [DICLOFENAC SODIUM] |  |  |  |  |  |  |  |  |  |  |  |  |  |  | 66.8
Cc1ccc(/C=C(/NC(=O)c2ccccc2)C(=O)NCC(=O)N(C(=O)NC2CCCCC2)C2CCCCC2)cc1 |  | 48.8 | 15.5 | 17.6 | 4.14 | 1.24 | Non-toxic | 13.4 | 4.00 | 13.3 | 14.5 | Non-toxic | 13.2 | 3.89 | 23.9
Cc1cc(C(C)(C)C)c(O)c(C(C)(C)C)c1 [BUTYLATED HYDROXYTOLUENE] |  |  |  |  |  |  |  |  |  |  |  |  |  | 4.24 | 
COc1cc(/C=C(/NC(=O)c2ccccc2)C(=O)NC(CS)C(=O)N(C(=O)NC2CCCCC2)C2CCCCC2)ccc1O (stereo unspecified) |  | 48 | 22.1 | 20.8 |  | 3.6 | Non-toxic | 20.4 | 4.03 | 24.6 | 19.3 | Non-toxic | 20.2 | 4.09 | 38.4
O=C1O[C@H]([C@@H](O)CO)C(O)=C1O [ASCORBIC ACID] |  |  |  |  |  | 2.63 |  |  | 4.30 |  |  |  |  |  | 
